One block for each molecule: values may come before it.
Legend:
TLR3 = molecular target: T1, TLR3 (Mus musculus, UniProt Q99MB1); experiment: TLR specificity test, NO production induced by poly; assay type: cell-based, murine; conditions: 0.6 μM, RAW 264.7 cells, poly(I:C)
T1 sequence (Q99MB1 26-905): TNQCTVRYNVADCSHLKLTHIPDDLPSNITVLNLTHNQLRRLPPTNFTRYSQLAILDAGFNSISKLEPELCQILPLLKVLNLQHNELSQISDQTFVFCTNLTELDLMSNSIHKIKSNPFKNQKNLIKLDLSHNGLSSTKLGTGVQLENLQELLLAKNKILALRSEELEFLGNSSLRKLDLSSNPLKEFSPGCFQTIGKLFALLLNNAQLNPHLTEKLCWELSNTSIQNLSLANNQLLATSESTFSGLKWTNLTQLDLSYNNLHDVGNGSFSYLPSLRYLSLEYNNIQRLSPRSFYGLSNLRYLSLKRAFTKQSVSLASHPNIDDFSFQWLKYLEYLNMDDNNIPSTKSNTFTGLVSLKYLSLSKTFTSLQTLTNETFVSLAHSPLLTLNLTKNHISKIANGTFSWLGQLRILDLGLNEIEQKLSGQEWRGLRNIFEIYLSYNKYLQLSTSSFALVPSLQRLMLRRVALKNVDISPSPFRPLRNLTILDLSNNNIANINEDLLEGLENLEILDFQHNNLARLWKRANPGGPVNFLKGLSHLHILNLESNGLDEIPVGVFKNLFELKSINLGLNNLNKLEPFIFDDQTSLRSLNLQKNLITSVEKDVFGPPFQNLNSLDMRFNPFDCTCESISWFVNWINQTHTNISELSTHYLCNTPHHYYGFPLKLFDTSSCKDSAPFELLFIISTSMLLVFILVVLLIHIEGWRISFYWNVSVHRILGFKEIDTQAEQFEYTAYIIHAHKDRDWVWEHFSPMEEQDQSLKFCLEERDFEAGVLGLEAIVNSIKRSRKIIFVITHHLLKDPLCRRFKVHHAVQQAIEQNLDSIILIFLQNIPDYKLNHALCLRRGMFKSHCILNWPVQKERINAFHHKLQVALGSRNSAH

cell viability = experiment: WST-1 cell viability / toxicity assay; assay type: cell-based; conditions: up to 10.0 μM
In short: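 Cells are seeded at 2×10^4 per well and cultured 24 h at 37°C, then moved to serum-free medium with vehicle or test compound at various concentrations for 24 h. Premixed WST-1 reagent is added, and after 30 min at 37°C absorbance is read at 490 nm.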

TLR2/TLR6 heterodimer = TLR2/TLR6 heterodimer (Mus musculus, UniProt Q9EPW9+Q9QUN7); experiment: TLR specificity test, NO production induced by FSL-1 in RAW 264.7 cells; assay type: cell-based, murine; conditions: 0.6 μM
[1] = test system: LPS-induced activation of NF-κB; experiment: NF-κB dual luciferase reporter assay in BV-2 microglial cells; assay type: cell-based
In short: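 NF-κB dual-luciferase reporter BV-2 microglia are kept in DMEM with 10% FBS, penicillin, streptomycin and puromycin (3 μg/mL). After 24 h seeding, medium is switched to Opti-MEM with 0.5% FBS. Test compound is added, then LPS at 200 ng/mL for 24 h. Dual-Glo luminescence is read, and the firefly/Renilla ratio is taken as NF-κB activity.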

TLR7/8 = experiment: TLR specificity test, NO production induced by R848 in RAW 264.7 cells; assay type: cell-based, murine; conditions: 0.6 μM
TLR1/TLR2 = TLR1/TLR2 (Mus musculus, UniProt Q9EPQ1+Q9QUN7); experiment: TLR specificity test, NO production induced by Pam3CSK4 in RAW 264.7 cells; assay type: cell-based, murine; conditions: 0.6 μM
[2] = test system: LPS-induced NO production in RAW 264.7 macrophage cells; experiment: Inhibition of LPS-induced NO production in RAW 264.7 macrophage cells; assay type: cell-based, murine
[3] = test system: LPS-induced IL-1β production; experiment: LPS-induced IL-1β production in RAW 264.7 cells; assay type: cell-based, murine; conditions: ELISA
In short: (§1)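 RAW 264.7 macrophages are grown in RPMI 1640 with 10% FBS, penicillin and streptomycin at 37°C and 5% CO2. Cells are pretreated with or without LPS, then given test compound (10 mM DMSO stock). After 24 h, supernatants are clarified and cells are lysed, with both stored at −80°C. ELISA measures TNF-α in medium and IL-1β in lysate, with IL-1β normalized to total protein.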

[4] = test system: LPS-induced TNF-α production; experiment: LPS-induced TNF-α production in RAW 264.7 cells; assay type: cell-based, murine; conditions: ELISA
In short: as §1

Chain of TLR1/TLR2 (Q9EPQ1 26-795): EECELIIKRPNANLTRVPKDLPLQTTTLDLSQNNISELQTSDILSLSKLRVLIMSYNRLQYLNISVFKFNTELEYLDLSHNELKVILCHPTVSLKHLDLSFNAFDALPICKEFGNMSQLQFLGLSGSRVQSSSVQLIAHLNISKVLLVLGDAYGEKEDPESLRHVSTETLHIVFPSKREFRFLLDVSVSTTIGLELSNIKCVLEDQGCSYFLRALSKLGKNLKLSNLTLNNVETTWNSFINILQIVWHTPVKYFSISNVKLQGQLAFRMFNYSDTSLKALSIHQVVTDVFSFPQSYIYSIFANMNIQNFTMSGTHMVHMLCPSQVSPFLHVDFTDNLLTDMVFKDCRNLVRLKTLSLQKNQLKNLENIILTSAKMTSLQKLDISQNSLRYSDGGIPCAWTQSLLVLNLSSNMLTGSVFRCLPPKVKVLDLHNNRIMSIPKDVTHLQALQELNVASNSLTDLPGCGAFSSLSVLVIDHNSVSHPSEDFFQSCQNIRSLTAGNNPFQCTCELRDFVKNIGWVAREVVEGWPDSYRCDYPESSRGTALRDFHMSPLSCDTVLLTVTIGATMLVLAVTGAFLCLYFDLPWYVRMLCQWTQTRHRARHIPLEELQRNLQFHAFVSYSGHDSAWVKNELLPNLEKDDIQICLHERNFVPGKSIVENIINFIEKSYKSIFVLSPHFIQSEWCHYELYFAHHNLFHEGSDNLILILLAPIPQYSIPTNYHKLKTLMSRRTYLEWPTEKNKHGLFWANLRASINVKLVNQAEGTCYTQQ
Chain of TLR1/TLR2 (Q9QUN7 25-784): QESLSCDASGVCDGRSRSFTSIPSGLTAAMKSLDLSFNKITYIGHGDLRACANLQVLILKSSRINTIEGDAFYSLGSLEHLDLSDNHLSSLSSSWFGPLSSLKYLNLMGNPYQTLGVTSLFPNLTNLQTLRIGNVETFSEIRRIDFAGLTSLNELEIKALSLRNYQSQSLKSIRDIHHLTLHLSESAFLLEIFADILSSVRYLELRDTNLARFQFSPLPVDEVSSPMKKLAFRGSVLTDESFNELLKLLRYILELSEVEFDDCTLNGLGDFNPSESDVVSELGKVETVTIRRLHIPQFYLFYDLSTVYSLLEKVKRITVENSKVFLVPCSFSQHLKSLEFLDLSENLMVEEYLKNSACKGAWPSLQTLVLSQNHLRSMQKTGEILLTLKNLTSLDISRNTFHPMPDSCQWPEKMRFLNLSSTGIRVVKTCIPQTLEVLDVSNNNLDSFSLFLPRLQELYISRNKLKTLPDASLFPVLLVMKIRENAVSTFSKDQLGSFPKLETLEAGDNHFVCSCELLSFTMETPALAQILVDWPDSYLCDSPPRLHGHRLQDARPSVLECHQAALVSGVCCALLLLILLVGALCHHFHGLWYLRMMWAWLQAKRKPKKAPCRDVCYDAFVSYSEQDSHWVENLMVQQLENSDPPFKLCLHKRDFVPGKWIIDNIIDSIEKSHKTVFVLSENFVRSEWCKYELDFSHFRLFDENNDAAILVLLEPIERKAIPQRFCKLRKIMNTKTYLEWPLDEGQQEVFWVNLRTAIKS
Chain of TLR2/TLR6 heterodimer (Q9QUN7 25-784): as above
Chain of TLR2/TLR6 heterodimer (Q9EPW9 28-795): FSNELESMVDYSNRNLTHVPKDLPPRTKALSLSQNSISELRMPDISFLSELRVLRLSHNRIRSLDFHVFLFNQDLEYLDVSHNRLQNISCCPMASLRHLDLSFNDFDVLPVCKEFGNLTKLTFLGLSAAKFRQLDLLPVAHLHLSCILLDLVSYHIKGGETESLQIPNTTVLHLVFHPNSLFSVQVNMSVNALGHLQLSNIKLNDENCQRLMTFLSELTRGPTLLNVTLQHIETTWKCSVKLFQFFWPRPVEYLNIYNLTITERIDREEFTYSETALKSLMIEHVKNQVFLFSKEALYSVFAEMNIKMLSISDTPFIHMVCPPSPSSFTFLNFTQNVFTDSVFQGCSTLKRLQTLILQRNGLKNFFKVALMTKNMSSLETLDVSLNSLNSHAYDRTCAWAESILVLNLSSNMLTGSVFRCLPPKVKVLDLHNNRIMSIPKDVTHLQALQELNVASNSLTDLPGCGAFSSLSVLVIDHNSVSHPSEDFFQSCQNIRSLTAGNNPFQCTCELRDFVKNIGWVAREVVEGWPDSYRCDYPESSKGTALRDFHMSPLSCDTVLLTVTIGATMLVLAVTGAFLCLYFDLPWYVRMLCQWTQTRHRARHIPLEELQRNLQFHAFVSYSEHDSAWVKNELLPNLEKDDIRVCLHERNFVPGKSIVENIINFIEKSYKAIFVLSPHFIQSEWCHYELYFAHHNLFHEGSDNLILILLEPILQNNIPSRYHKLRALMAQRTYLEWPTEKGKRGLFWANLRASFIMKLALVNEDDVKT

inhibition of TLR3 signaling (NO production) (TLR3): negligible inhibition
effect on signal via TLR2/TLR6 heterodimer (NO production) (TLR2/TLR6 heterodimer): reduced the signal
IC50 ([1]; Mus musculus, BV-2, 24 h, read-out: IC50, inhibition of LPS-induced NF-κB reporter activity): 5.92 ± 0.14 µM
inhibition of TLR1/TLR2 signaling (NO production) (TLR1/TLR2): negligible inhibition
SMILES: COC(=O)C(=Cc1ccccc1[N+](=O)[O-])C(=O)OC [Compound 1, Dimethyl 2-(2-nitrobenzylidene)malonate]
cytotoxicity (WST-1 toxicity assay) (cell viability): did not show significant toxicity
inhibition of TLR7/8 signaling (NO production) (TLR7/8): negligible inhibition

SMILES: COC(=O)C(=Cc1ccccc1)C(=O)OC [Compound 2, Dimethyl 2-benzylidenemalonate]
decrease of activity relative to 1 (NO production) ([2]; absence of any substituent on the benzene ring): greater than 2 fold

SMILES: COC(=O)C(Cc1ccccc1[N+](=O)[O-])C(=O)OC [Compound 22, Dimethyl 2-(2-nitrobenzyl) malonate]
effect on LPS-induced NF-κB activation ([1]; BV-2 cells, concentrations up to 10 μM): did not alter
effect on IL-1β production [3]: did not affect
effect on TNF-α production [4]: did not affect
inhibition of LPS-induced NO production ([2]; RAW 264.7 cells, at the tested concentrations (Figure 1A)): negligible inhibition
